In brackets after ≈: the same amount, converted by molar mass. Activity calls are given as the source filed them. No cut-off for these calls is given here. Positions of bridges follow the written chain, without caps; N, C: chain ends. Non-standard residues stand in square brackets, D forms with d. Residues, ends and D or L forms follow the SMILES beside them. *: point of attachment. X1 = CC[C@H](C)CCCCC(=O)*; Dab = NCC[C@H](N)C(=O)O
Assays:
[1] = tested on: Enterococcus faecalis; assay: Antibacterial activity against Enterococcus faecalis ATCC 29212 assessed as inhibition of bacterial growth measured after 16 hrs by agar plate dilution method; assay type: functional
[2] = tested on: Staphylococcus aureus; assay: Antibacterial activity against Staphylococcus aureus ATCC 29213 assessed as inhibition of bacterial growth measured after 16 hrs by agar plate dilution method; assay type: functional
Procedure, shortened: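 MIC determined by plate dilution against the reference strain; values from at least two independent experiments.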

[3] = tested on: Staphylococcus aureus; assay: Antibacterial activity against methicillin sensitive Staphylococcus aureus assessed as inhibition of bacterial growth measured after 16 hrs by agar plate dilution method; assay type: functional
Procedure, shortened: (§1)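 Clinical MSSA and MRSA strains isolated from local hospitals; MIC determined by plate dilution; data from at least two independent experiments.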

[4] = tested on: Staphylococcus aureus; assay: Antibacterial activity against methicillin resistant Staphylococcus aureus assessed as inhibition of bacterial growth measured after 16 hrs by agar plate dilution method; assay type: functional; procedure, shortened: as §1
[5] = tested on: Staphylococcus aureus; assay: Inhibition of Staphylococcus aureus FabH A81V/A111T mutant assessed as bacterial growth inhibition measured after 18 hrs by resazurin dye based broth dilution assay
Procedure, shortened: (§2)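 S. aureus strains carrying point mutations in the FabH active site; MIC determined by broth dilution; data from at least two independent experiments.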

[6] = tested on: Staphylococcus aureus; assay: Inhibition of Staphylococcus aureus FabH A81V mutant assessed as bacterial growth inhibition measured after 18 hrs by resazurin dye based broth dilution assay; procedure, shortened: as §2
[7] = tested on: Staphylococcus aureus; assay: Antibacterial activity against methicillin resistant Staphylococcus aureus assessed as inhibition of bacterial growth measured after 18 hrs in presence of 10% human serum by resazurin dye based broth dilution assay; assay type: functional
[8] = tested on: Escherichia coli; assay: Antibacterial activity against Escherichia coli harboring delta tolC mutant assessed as inhibition of bacterial growth measured after 16 hrs by agar plate dilution method; assay type: functional
[9] = Binding affinity to His6-tagged Escherichia coli FabF C163Q mutant expressed in Escherichia coli BL21 (DE3) assessed as binding constant measured after 200 sec by isothermal titration calorimetry
Procedure, shortened: (§3)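 Ligands were dissolved in PBS (10 mM, pH 7.4) and titrated into E. coli FabF(C163Q) in the same buffer. Protein was at 12 or 14 μM and ligand at 250 μM. Thermodynamic parameters (ΔH, ΔS, ΔG, Kd, n) were calculated from the heat of binding. Runs were done at least three times; one representative run was used.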

[10] = tested on: Escherichia coli; assay: Binding affinity to His6-tagged Escherichia coli FabF C163Q mutant expressed in Escherichia coli BL21 (DE3) assessed as stoichiometry ratio measured after 200 sec by isothermal titration calorimetry; procedure, shortened: as §3
[11] = tested on: Escherichia coli; assay: Binding affinity to His6-tagged Escherichia coli FabF C163Q mutant expressed in Escherichia coli BL21 (DE3) assessed as change in enthalpy measured after 200 sec by isothermal titration calorimetry; procedure, shortened: as §3
[12] = tested on: Escherichia coli; assay: Binding affinity to His6-tagged Escherichia coli FabF C163Q mutant expressed in Escherichia coli BL21 (DE3) assessed as change in entropy measured after 200 sec by isothermal titration calorimetry; procedure, shortened: as §3
[13] = tested on: Escherichia coli; assay: Binding affinity to His6-tagged Escherichia coli FabF C163Q mutant expressed in Escherichia coli BL21 (DE3) assessed Gibbs free energy change measured after 200 sec by isothermal titration calorimetry; procedure, shortened: as §3
[14] = molecular target: T1, 3-oxoacyl-[acyl-carrier-protein] synthase 2 (Staphylococcus aureus) (UniProt Q5TKS0); assay: Binding affinity to His6-tagged Staphylococcus aureus FabF expressed in Escherichia coli BL21 (DE3) assessed as decrease in melting temperature at 10 uM by SYPRO orange based differential scanning fluorimetry
T1 sequence (whole entry): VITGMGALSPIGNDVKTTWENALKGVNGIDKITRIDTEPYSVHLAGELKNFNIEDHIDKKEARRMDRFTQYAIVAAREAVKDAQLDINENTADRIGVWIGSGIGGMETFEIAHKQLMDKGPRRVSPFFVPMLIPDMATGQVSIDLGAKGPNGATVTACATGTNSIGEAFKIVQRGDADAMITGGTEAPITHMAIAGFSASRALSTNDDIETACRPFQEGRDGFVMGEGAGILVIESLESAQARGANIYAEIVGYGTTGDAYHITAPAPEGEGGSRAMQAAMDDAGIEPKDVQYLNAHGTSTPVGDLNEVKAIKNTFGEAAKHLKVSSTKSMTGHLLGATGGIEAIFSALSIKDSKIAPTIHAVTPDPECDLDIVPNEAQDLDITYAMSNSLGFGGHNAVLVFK
Procedure, shortened: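 S. aureus FabF melting curves were measured by DSF in 20 mM HEPES, 180 mM NaCl, pH 7.5, a buffer selected by screening seven buffers. ΔTm was derived from the melting-temperature shift caused by ligand; n = 4.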

[15] = tested on: Escherichia coli; assay: Binding affinity to His6-tagged Escherichia coli FabH expressed in Escherichia coli BL21 (DE3) assessed as decrease in melting temperature at 10 uM by SYPRO orange based differential scanning fluorimetry
Procedure, shortened: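 Purified E. coli FabH melting curves were recorded with and without ligand by thermal-shift fluorometry in 1.0 M Tris-HCl, pH 6.8, a buffer chosen from seven screened. ΔTm was taken from the Tm shift; n = 4.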

Row | SMILES | MIC [1] | MIC [2] | MIC [3] | MIC [4] | MIC [5] | MIC [6] | MIC [7] | MIC [8] | Kd [9] | Ratio [10] | deltaH [11] | -TdeltaS [12] | deltaG [13] | Activity [14] | Activity [15]
1 | C[C@]12C[C@@]34C=CC(=O)[C@@](C)(CCC(=O)Nc5c(O)ccc(C(=O)O)c5O)[C@@H]3[C@H](C[C@@H]1C4)O2 | 2 µg/mL (≈ 4.53 µM) | 1 µg/mL (≈ 2.27 µM) | 0.5 µg/mL (≈ 1.13 µM) | 1 µg/mL (≈ 2.27 µM) | > 32 µg/mL | > 32 µg/mL | 2 µg/mL | 32 µg/mL (≈ 72.5 µM) | 17.3 nM | 1.16 | -2.06 kcal/mol | -7.95 kcal/mol | -10 kcal/mol | – | –
2 | CC1(C)S[C@@H]2[C@H](NC(=O)[C@H](N)c3ccccc3)C(=O)N2[C@H]1C(=O)O | – | – | – | – | 32 µg/mL (≈ 91.6 µM) | 16 µg/mL (≈ 45.8 µM) | – | – | – | – | – | – | – | – | –
3 | CC[C@H](C)CCCCC(=O)N[C@@H](CCN)C(=O)N[C@H](C(=O)N[C@@H](CCN)C(=O)N[C@H]1CCNC(=O)[C@H]([C@@H](C)O)NC(=O)[C@H](CCN)NC(=O)[C@H](CCN)NC(=O)[C@H](CC(C)C)NC(=O)[C@@H](Cc2ccccc2)NC(=O)[C@H](CCN)NC1=O)[C@@H](C)O (X1-[Dab]T[Dab][Dab][Dab][dF]L[Dab][Dab]T; lactam 4-C) | – | – | – | – | – | – | – | 4 µg/mL (≈ 3.32 µM) | – | – | – | – | – | – | –
4 | C=C1C[C@]23C=C(SCCC)C(=O)[C@@](C)(CCC(=O)Nc4c(O)ccc(C(=O)O)c4O)[C@@H]2CC1CC3 (single isomer, unassigned) | – | 8 µg/mL (≈ 16 µM) | 4 µg/mL (≈ 8.01 µM) | 4 µg/mL (≈ 8.01 µM) | – | – | – | – | – | – | – | – | – | Active | Active
5 | C=C1C[C@]23C=C(Sc4ccccn4)C(=O)[C@@](C)(CCC(=O)Nc4c(O)ccc(C(=O)O)c4O)[C@@H]2CC1CC3 (single isomer, unassigned) | – | 4 µg/mL (≈ 7.48 µM) | 2 µg/mL (≈ 3.74 µM) | 2 µg/mL (≈ 3.74 µM) | – | – | – | – | – | – | – | – | – | Active | Active
6 | C=C1C[C@]23C=C(Sc4ccc(I)cc4)C(=O)[C@@](C)(CCC(=O)Nc4c(O)ccc(C(=O)O)c4O)[C@@H]2CC1CC3 (single isomer, unassigned) | – | 8 µg/mL (≈ 12.1 µM) | 4 µg/mL (≈ 6.06 µM) | 4 µg/mL (≈ 6.06 µM) | – | – | – | – | – | – | – | – | – | Active | Active
7 | C=C1C[C@]23C=C(SC(C)(C)C)C(=O)[C@@](C)(CCC(=O)Nc4c(O)ccc(C(=O)O)c4O)[C@@H]2CC1CC3 (single isomer, unassigned) | – | 16 µg/mL (≈ 31.1 µM) | 8 µg/mL (≈ 15.6 µM) | 8 µg/mL (≈ 15.6 µM) | – | – | – | – | – | – | – | – | – | Active | Active
8 | C=C1C[C@]23C=C(Sc4ccc(Br)cc4)C(=O)[C@@](C)(CCC(=O)Nc4c(O)ccc(C(=O)O)c4O)[C@@H]2CC1CC3 (single isomer, unassigned) | 2 µg/mL (≈ 3.27 µM) | 4 µg/mL (≈ 6.53 µM) | 1 µg/mL (≈ 1.63 µM) | 1 µg/mL (≈ 1.63 µM) | 4 µg/mL (≈ 6.53 µM) | 8 µg/mL (≈ 13.1 µM) | 16 µg/mL | > 32 µg/mL | – | – | – | – | – | Active | Active
9 | C=C1C[C@]23C=C(Sc4ccc(C)cc4)C(=O)[C@@](C)(CCC(=O)Nc4c(O)ccc(C(=O)O)c4O)[C@@H]2CC1CC3 (single isomer, unassigned) | 2 µg/mL (≈ 3.65 µM) | 4 µg/mL (≈ 7.3 µM) | 2 µg/mL (≈ 3.65 µM) | 1 µg/mL (≈ 1.83 µM) | 16 µg/mL (≈ 29.2 µM) | 16 µg/mL (≈ 29.2 µM) | > 32 µg/mL | > 32 µg/mL | – | – | – | – | – | Active | Active
10 | C=C1C[C@]23C=C(Sc4ccccc4C)C(=O)[C@@](C)(CCC(=O)Nc4c(O)ccc(C(=O)O)c4O)[C@@H]2CC1CC3 (single isomer, unassigned) | 2 µg/mL (≈ 3.65 µM) | 1 µg/mL (≈ 1.83 µM) | 1 µg/mL (≈ 1.83 µM) | 1 µg/mL (≈ 1.83 µM) | 4 µg/mL (≈ 7.3 µM) | 4 µg/mL (≈ 7.3 µM) | 32 µg/mL | > 32 µg/mL | – | – | – | – | – | Active | Active
11 | C=C1C[C@]23C=C(Sc4cccs4)C(=O)[C@@](C)(CCC(=O)Nc4c(O)ccc(C(=O)O)c4O)[C@@H]2CC1CC3 (single isomer, unassigned) | – | 2 µg/mL (≈ 3.71 µM) | 2 µg/mL (≈ 3.71 µM) | 2 µg/mL (≈ 3.71 µM) | – | – | – | – | – | – | – | – | – | Active | Active
12 | C=C1C[C@]23C=C(Sc4ncccn4)C(=O)[C@@](C)(CCC(=O)Nc4c(O)ccc(C(=O)O)c4O)[C@@H]2CC1CC3 (single isomer, unassigned) | – | 16 µg/mL (≈ 29.9 µM) | 8 µg/mL (≈ 14.9 µM) | 8 µg/mL (≈ 14.9 µM) | – | – | – | – | – | – | – | – | – | Active | Active
13 | C=C1C[C@]23C=C(SCCO)C(=O)[C@@](C)(CCC(=O)Nc4c(O)ccc(C(=O)O)c4O)[C@@H]2CC1CC3 (single isomer, unassigned) | 2 µg/mL (≈ 3.99 µM) | 8 µg/mL (≈ 15.9 µM) | 32 µg/mL (≈ 63.8 µM) | > 32 µg/mL | > 32 µg/mL | > 32 µg/mL | > 32 µg/mL | > 32 µg/mL | 223 nM | 1.17 | -1.09 kcal/mol | -7.72 kcal/mol | -8.8 kcal/mol | – | –
14 | C=C1C[C@@]23CCC1C[C@H]2[C@](C)(CCC(=O)Nc1c(O)ccc(C(=O)O)c1O)C(=O)[C@@H]1O[C@@H]13 (single isomer, unassigned) | 2 µg/mL (≈ 4.53 µM) | 8 µg/mL (≈ 18.1 µM) | 4 µg/mL (≈ 9.06 µM) | 4 µg/mL (≈ 9.06 µM) | > 32 µg/mL | > 32 µg/mL | 16 µg/mL | 4 µg/mL (≈ 9.06 µM) | 102 nM | 1.17 | -1.66 kcal/mol | -7.59 kcal/mol | -9.25 kcal/mol | Active | Active
15 | CC(=O)NC[C@H]1CN(c2ccc(N3CCOCC3)c(F)c2)C(=O)O1 [LINEZOLID] | 0.5 µg/mL (≈ 1.48 µM) | 0.5 µg/mL (≈ 1.48 µM) | 0.5 µg/mL (≈ 1.48 µM) | 0.5 µg/mL (≈ 1.48 µM) | – | – | – | – | – | – | – | – | – | – | –

Source: ChEMBL document CHEMBL4765495, “Semisynthesis and Biological Evaluation of Platencin Thioether Derivatives: Dual FabF and FabH Inhibitors against MRSA” (ACS Med Chem Lett, 2021)
